Experimental findings from ChEMBL document CHEMBL2311478, “Macrolactonolides: a novel class of anti-inflammatory compounds” (Bioorg Med Chem, 2013) are described below.

In one data set the target is T1, Glucocorticoid receptor (Homo sapiens, UniProt P04150).
T1 sequence (P04150 whole entry): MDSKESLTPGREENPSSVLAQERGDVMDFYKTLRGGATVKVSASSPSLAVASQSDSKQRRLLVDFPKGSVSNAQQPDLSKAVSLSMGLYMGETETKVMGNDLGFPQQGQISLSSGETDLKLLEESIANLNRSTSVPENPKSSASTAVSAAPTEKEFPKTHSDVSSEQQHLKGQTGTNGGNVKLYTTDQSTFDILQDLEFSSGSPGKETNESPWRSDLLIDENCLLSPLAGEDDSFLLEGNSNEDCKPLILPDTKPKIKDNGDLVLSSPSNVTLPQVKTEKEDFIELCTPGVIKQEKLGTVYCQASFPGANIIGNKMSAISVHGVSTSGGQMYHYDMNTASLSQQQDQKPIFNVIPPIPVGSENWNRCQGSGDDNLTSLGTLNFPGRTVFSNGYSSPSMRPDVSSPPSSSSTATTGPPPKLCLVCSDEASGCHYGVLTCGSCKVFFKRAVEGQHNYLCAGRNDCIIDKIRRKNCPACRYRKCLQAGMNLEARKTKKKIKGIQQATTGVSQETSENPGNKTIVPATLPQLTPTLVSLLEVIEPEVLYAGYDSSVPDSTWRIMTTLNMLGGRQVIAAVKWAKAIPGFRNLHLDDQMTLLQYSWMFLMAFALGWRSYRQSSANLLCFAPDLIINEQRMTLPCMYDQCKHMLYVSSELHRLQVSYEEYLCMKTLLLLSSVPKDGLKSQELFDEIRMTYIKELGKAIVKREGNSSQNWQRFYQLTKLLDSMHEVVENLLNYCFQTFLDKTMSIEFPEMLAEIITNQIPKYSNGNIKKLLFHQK
In words: Displacement of [3H]-dexamethasone human glucocorticoid receptor alpha expressed in 293 MSR cells after 60 mins by scintillation counting. Type of data set: cell-based. For orientation: In a radioligand displacement assay an active substance lowers the binding of a labelled ligand.

The subject of data set [1] is PBMC. In words: Antiinflammatory activity in human PBMC assessed as inhibition of LPS-induced TNFalpha production after 6 hrs. It counts as functional, cell-based. In short, it runs like this:
(§1)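 Thawed cryopreserved human PBMCs were preincubated 1 h at 37 °C, 5% CO2, then exposed to test compound for 1 h before LPS, anti-CD3 or PHA stimulation. Supernatants were collected at 6, 24 or 48 h according to each cytokine's peak, and cytokines quantified by Luminex multiplex bead assay. 10-point titration starting at 20 µM, in duplicate, with constant DMSO. Parallel Alamar Blue cytotoxicity check under 48 h PHA.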

Data set [2] can be described thus: Half life in Balb/c mouse plasma at 2 mg/kg, administered intranasally. Conditions: inhaled or intranasal. On the set-up: dose 2 mg/kg. Type of data set: ADME, organism-based. In short, it runs like this:
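Male Balb/c mice (21–25 g) dosed intranasally with freshly prepared formulation in 1% DMSO plus 0.125% CMC. Terminal bleeding and lung collection from 5 min to 72 h. K2EDTA blood taken as blood aliquots or spun for plasma. Lung homogenised 1:5 in water. Samples were protein-precipitated with acetonitrile/methanol (2:1) plus roxithromycin internal standard and quantified by LC–MS/MS. LLOQ 0.5 ng/mL (blood/plasma) and 2.5 ng/mL (lung).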

A further data set deals with Streptococcus pneumoniae. Nature of the data set: Antibacterial activity against constitutive-resistant to macrolide, licosamide and streptogramin Streptococcus pneumoniae 58 Spain by broth microdilution method. Type of data set: functional. In short, it runs like this:
(§2)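 MICs by CLSI broth microdilution with double dilutions, except that Streptococcus medium used 5% horse serum in place of lysed blood. Bacteria were pre-grown on Columbia agar with 5% sheep blood (streptococci) or Mueller–Hinton agar (staphylococci).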
A general note: In broth dilution the organism is exposed to a series of concentrations in liquid medium.

For a further data set, the system named is Staphylococcus aureus. Nature of the data set: Antibacterial activity against Staphylococcus aureus ATCC 13709 by broth microdilution method. Type of data set: functional. An outline of the steps:
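CLSI broth microdilution with double dilutions in 96-well plates. For streptococci, 5% horse serum replaced lysed blood in the medium. Inocula were grown on Columbia agar with 5% sheep blood for streptococci, Mueller–Hinton chocolate agar for H. influenzae, and Mueller–Hinton agar for staphylococci. Read-out is MIC in mg/L.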

Data set [3] deals with PBMC. In words: Antiinflammatory activity in human PBMC assessed as inhibition of PHA-induced TNFalpha production after 6 hrs. Type of data set: functional, cell-based. In short, it runs like this: as §1
A further data set concerns Streptococcus pyogenes. In words: Antibacterial activity against efflux mediated macrolide-resistant Streptococcus pyogenes Finland 2 by broth microdilution method. It counts as functional. An outline of the steps: as §2
Data set [4] concerns PBMC. In words: Antiinflammatory activity in human PBMC assessed as inhibition of PHA-induced IL-2 production after 48 hrs. It counts as functional, cell-based. In short, it runs like this: as §1

What is called EC50 is the midpoint of the concentration-response curve. By half-life is commonly meant how long it takes for the measured level to halve. Lower therefore signals rapid decline. In general, MIC refers to the lowest concentration found to suppress growth. Low values mean greater potency, high ones weaker potency.

Converted amounts (≈) assume the structure as drawn.

With `CC[C@H]1OC(=O)[C@H](C)[C@@H](O[C@H]2C[C@@](C)(OC)[C@@H](O)[C@H](C)O2)[C@H](C)[C@@H](O[C@@H]2O[C@H](C)C[C@H](N(C)C)[C@H]2O)[C@](C)(O)C[C@@H](C)CN(CCCNC(=O)[C@H]2[C@H](C)C[C@H]3[C@@H]4CCC5=CC(=O)C=C[C@]5(C)[C@@]4(F)[C@@H](O)C[C@@]32C)[C@H](C)[C@@H](O)[C@]1(C)O`, the EC50 was 430 nM on Glucocorticoid receptor, 3000 nM with PBMC [1], 1330 nM with PBMC [3] and > 20000 nM in the data set on PBMC [4]. The compound also had a half-life in data set [2] of 54 min. The MIC with Streptococcus pneumoniae stood at 64 µg/mL (≈ 56.3 µM); against Staphylococcus aureus, 8 µg/mL (≈ 7.04 µM); against Streptococcus pyogenes, 32 µg/mL (≈ 28.2 µM).
